Assay results taken from ChEMBL document CHEMBL2086314, “Synthesis and anticonvulsant activity of new N-Mannich bases derived from 3-(2-fluorophenyl)- and 3-(2-bromophenyl)-pyrrolidine-2,5-diones. Part II” (Bioorg Med Chem, 2012).
The source made the active and inactive calls. No cut-off for these calls is given here.

Columns and labels:
Mus musculus [1] = experiment: Anticonvulsant activity in CF-1 albino mouse assessed as protection from maximal electric shock-induced seizures at 300 mg/kg, ip measured after 0.5 hrs; format: functional, organism-based; set-up: dose 300 mg/kg
How it was run: (§1)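 Male CF-1 mice dosed ip at 30, 100 or 300 mg/kg, suspension in 0.5% methylcellulose/water. MES: corneal electrodes primed with electrolyte containing anaesthetic, 50 mA, 60 Hz, 0.2 s. Examined 0.5 and 4 h after dosing. Value is the minimum dose protecting half or more of the animals.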

Mus musculus [2] = experiment: Anticonvulsant activity in CF-1 albino mouse assessed as protection from maximal electric shock-induced seizures at 300 mg/kg, ip measured after 4 hrs; format: functional, organism-based; set-up: dose 300 mg/kg; how it was run: as §1
Mus musculus [3] = experiment: Neurotoxicity in CF-1 albino mouse assessed as motor impairment at 300 mg/kg, ip measured after 0.5 hrs by rotarod test; format: toxicity, organism-based; set-up: dose 300 mg/kg, route intraperitoneal; conditions: in vivo
How it was run: (§2)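 Rotarod neurotoxicity in male CF-1 mice given ip doses of 30, 100 or 300 mg/kg (0.5% methylcellulose suspension), examined 0.5 and 4 h after dosing. Impairment means failing to hold balance on the rod for 1 min. Value is the minimum dose causing toxicity in half or more of the animals; response comments are recorded.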

Mus musculus [4] = experiment: Neurotoxicity in CF-1 albino mouse assessed as motor impairment at 300 mg/kg, ip measured after 4 hrs by rotarod test; format: toxicity, organism-based; set-up: dose 300 mg/kg, route intraperitoneal; conditions: in vivo; how it was run: as §2
Mus musculus [5] = experiment: Anticonvulsant activity in CF-1 albino mouse assessed as protection against subcutaneous pentylenetetrazol-induced seizures at 300 mg/kg, ip measured after 0.5 hrs; format: functional, organism-based; set-up: dose 300 mg/kg
How it was run: (§3)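 scPTZ test in male CF-1 mice. Compound suspended in 0.5% methylcellulose/water, ip at 30, 100 or 300 mg/kg. Pentylenetetrazole 85 mg/kg (CD97, clonic seizures lasting at least 5 s) given subcutaneously at the test time, read at 0.5 and 4 h. Value is the minimum dose protecting half or more of the animals.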

Mus musculus [6] = experiment: Anticonvulsant activity in CF-1 albino mouse assessed as protection against subcutaneous pentylenetetrazol-induced seizures at 300 mg/kg, ip measured after 4 hrs; format: functional, organism-based; set-up: dose 300 mg/kg; how it was run: as §3
Mus musculus [7] = experiment: Anticonvulsant activity in ip dosed CF-1 albino mouse assessed as protection from maximal electric shock-induced seizures measured after 4 hrs; format: functional; conditions: read-out: MED; how it was run: as §1
Mus musculus [8] = experiment: Neurotoxicity in ip dosed CF-1 albino mouse assessed as motor impairment measured after 0.5 hrs by rotarod test; format: toxicity, organism-based; conditions: in vivo; how it was run: as §2
Mus musculus [9] = experiment: Anticonvulsant activity in ip dosed CF-1 albino mouse assessed as protection from maximal electric shock-induced seizures measured after 0.5 hrs; format: functional; conditions: read-out: MED; how it was run: as §1
Mus musculus [10] = experiment: Neurotoxicity in CF-1 albino mouse assessed as motor impairment, ip measured after 4 hrs by rotarod test; format: toxicity, organism-based; conditions: in vivo
Rattus norvegicus [11] = experiment: Anticonvulsant activity in Sprague-Dawley rat assessed as protection from maximum electric shock-induced seizures at 30 mg/kg, po measured after 0.25 hrs; format: functional
How it was run: (§4)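 Male Sprague–Dawley rats, four per group, given 30 mg/kg orally as a suspension in 0.5% methylcellulose/water. MES stimulus 150 mA, 60 Hz, 0.2 s via corneal electrodes. Tested at 0.25, 0.5, 1, 2 and 4 h; value is rats protected out of four.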

Rattus norvegicus [12] = experiment: Anticonvulsant activity in Sprague-Dawley rat assessed as protection from maximum electric shock-induced seizures at 30 mg/kg, po measured after 0.5 hrs; format: functional; how it was run: as §4
Rattus norvegicus [13] = experiment: Anticonvulsant activity in Sprague-Dawley rat assessed as protection from maximum electric shock-induced seizures at 30 mg/kg, po measured after 1 hr; format: functional; how it was run: as §4
Rattus norvegicus [14] = experiment: Anticonvulsant activity in Sprague-Dawley rat assessed as protection from maximum electric shock-induced seizures at 30 mg/kg, po measured after 2 hrs; format: functional; how it was run: as §4
Rattus norvegicus [15] = experiment: Anticonvulsant activity in Sprague-Dawley rat assessed as protection from maximum electric shock-induced seizures at 30 mg/kg, po measured after 4 hrs; format: functional; how it was run: as §4
Rattus norvegicus [16] = experiment: Neurotoxicity in Sprague-Dawley rat assessed as motor impairment at 30 mg/kg, po by rotarod test; format: toxicity, organism-based; set-up: dose 30 mg/kg, route oral; conditions: in vivo
How it was run: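 Male Sprague–Dawley rats, four animals, oral 30 mg/kg in 0.5% methylcellulose/water. Motor impairment on the rotarod (failure to keep balance for 1 min) assessed alongside MES at five times from 0.25 to 4 h.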

[17] = Neurotoxicity in po dosed Sprague-Dawley rat assessed as motor impairment measured at time of peak effect by rotarod test; format: toxicity, organism-based; conditions: in vivo
How it was run: (§5)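 Male Sprague–Dawley rats dosed orally (0.5% methylcellulose suspension). MES 150 mA, 60 Hz, 0.2 s; rotarod impairment is failure to keep balance for 1 min. Groups of eight, at the previously estimated time of peak effect, with doses varied until at least three points fell in the 10–90% range. ED50/TD50 with 95% confidence intervals from regression; PI = TD50/ED50.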

Rattus norvegicus [18] = species on record: Rattus norvegicus; experiment: Protective index, ratio of TD50 for Sprague-Dawley rat to ED50 for Sprague-Dawley rat assessed as protection from maximum electric shock-induced seizures; format: functional; how it was run: as §5
Rattus norvegicus [19] = experiment: Anticonvulsant activity in po dosed maximum electric shock-induced Sprague-Dawley rat assessed as time of peak effect; format: functional; how it was run: as §5
Mus musculus [20] = species on record: Mus musculus; experiment: Protective index, ratio of TD50 for CF-1 albino mouse to ED50 for CF-1 albino mouse assessed as protection from maximum electric shock-induced seizures; format: functional
How it was run: (§6)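 ED50 and TD50 determined in male CF-1 mice after ip dosing (0.5% methylcellulose suspension) at the previously estimated time of peak effect. MES 50 mA, 60 Hz, 0.2 s. Groups of eight, with doses varied until at least three points fell between 10–90% protection or motor impairment. Regression gives ED50/TD50 with 95% confidence intervals; PI = TD50/ED50.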

Mus musculus [21] = experiment: Anticonvulsant activity in ip dosed maximal electric shock-induced CF-1 albino mouse assessed as time of peak effect; format: functional; how it was run: as §6
Mus musculus [22] = experiment: Anticonvulsant activity in CF-1 albino mouse assessed as protection against 6 Hz psychomotor seizure at 100 mg/kg, ip measured after 0.25 hrs; format: functional; conditions: route intraperitoneal
How it was run: (§7)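 6-Hz psychomotor seizure in male CF-1 mice, compound suspended in 0.5% methylcellulose/water, given ip (100 or 75 mg/kg). Corneal stimulation with 0.2 ms monopolar rectangular pulses at 6 Hz for 3 s, 32 mA, constant-current device. Protected if normal exploratory behaviour resumes within 10 s. Tested 0.25–4 h after dosing; value is mice protected out of four.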

Mus musculus [23] = experiment: Anticonvulsant activity in CF-1 albino mouse assessed as protection against 6 Hz psychomotor seizure at 100 mg/kg, ip measured after 0.5 hrs; format: functional; conditions: route intraperitoneal; how it was run: as §7
Mus musculus [24] = experiment: Anticonvulsant activity in CF-1 albino mouse assessed as protection against 6 Hz psychomotor seizure at 100 mg/kg, ip measured after 1 hr; format: functional; conditions: route intraperitoneal; how it was run: as §7
Mus musculus [25] = experiment: Anticonvulsant activity in CF-1 albino mouse assessed as protection against 6 Hz psychomotor seizure at 100 mg/kg, ip measured after 2 hrs; format: functional; conditions: route intraperitoneal; how it was run: as §7
Mus musculus [26] = experiment: Anticonvulsant activity in CF-1 albino mouse assessed as protection against 6 Hz psychomotor seizure at 100 mg/kg, ip measured after 4 hrs; format: functional; conditions: route intraperitoneal; how it was run: as §7

Row | Structure (SMILES) | Activity (Mus musculus [1]) | Activity (Mus musculus [2]) | Activity (Mus musculus [3]) | Activity (Mus musculus [4]) | minimal effective dose (Mus musculus [7]) [mg/kg] | also measured
1 | O=C1CC(c2ccccc2F)C(=O)N1CN1CCN(C2CCCCC2)CC1 (racemic) | inactive | inactive | Non-toxic | Non-toxic | – | Activity (Mus musculus [5]): inactive; Activity (Mus musculus [6]): inactive
2 | O=C1CC(c2ccccc2F)C(=O)N1CN1CCN(c2ccccc2)CC1 (racemic) | inactive | – | – | Non-toxic | 300 | MTC (Mus musculus [8]): 300 mg/kg
3 | O=C1CC(c2ccccc2Br)C(=O)N1CN1CCN(c2ccccc2Cl)CC1 (racemic) | inactive | – | Non-toxic | Non-toxic | 300 | –
4 | O=C1NC(=O)C(c2ccccc2)(c2ccccc2)N1 [PHENYTOIN] | – | – | – | – | 30 | minimal effective dose (Mus musculus [9]): 30 mg/kg; MTC (Mus musculus [8]): 100 mg/kg; MTC (Mus musculus [10]): 100 mg/kg; Activity (Mus musculus [5]): inactive; Activity (Mus musculus [6]): inactive; Activity (Rattus norvegicus [11]): 25%; Activity (Rattus norvegicus [12]): 100%; Activity (Rattus norvegicus [13]): 75%; Activity (Rattus norvegicus [14]): 75%; Activity (Rattus norvegicus [15]): 75%; Activity (Rattus norvegicus [16]): Non-toxic; TD50 [17]: > 100 mg/kg; Ratio TD50/ED50 (Rattus norvegicus [18]): 3.6; Time (Rattus norvegicus [19]): 2 h; Ratio TD50/ED50 (Mus musculus [20]): 7.74; Time (Mus musculus [21]): 1 h
5 | O=C1CC(c2ccccc2Br)C(=O)N1CN1CCN(c2ccccc2)CC1 (racemic) | inactive | – | Non-toxic | Non-toxic | 100 | Activity (Mus musculus [22]): 25%; Activity (Mus musculus [23]): 0%; Activity (Mus musculus [24]): 50%; Activity (Mus musculus [25]): 75%; Activity (Mus musculus [26]): 50%
6 | O=C1CC(c2ccccc2Br)C(=O)N1CN1CCN(c2cccc(C(F)(F)F)c2)CC1 (racemic) | inactive | – | Non-toxic | – | 300 | –
7 | O=C1CC(c2ccccc2F)C(=O)N1CN1CCN(c2cccc(Cl)c2)CC1 (racemic) | inactive | inactive | Non-toxic | Non-toxic | – | –
8 | O=C1CC(c2ccccc2F)C(=O)N1CN1CCN(c2ccccc2F)CC1 (racemic) | inactive | inactive | Non-toxic | Non-toxic | – | –
9 | O=C1CC(c2ccccc2F)C(=O)N1CN1CCN(c2ccccc2Cl)CC1 (stereo not given) | inactive | inactive | Non-toxic | Non-toxic | – | –
